Test results published in ChEMBL document CHEMBL3120062, “Novel 8-(p-substituted-phenyl/benzyl)xanthines with selectivity for the A2A adenosine receptor possess bronchospasmolytic activity” (Eur J Med Chem, 2014).
pKi: −log10 of the molar value. Calls of active or inactive are those of the source. No cut-off for these calls is given here.

Tests used:
Cavia porcellus [1] = test: Bronchospasmolytic activity in histamine aerosol-induced Dunkin-Hartley guinea pig assessed as survival at 50 mg/kg, po pretreated for 1 hr followed by histamine aerosol-challenge relative to control; format: functional
How it was run: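 Male Dunkin Hartley guinea pigs (250 ± 30 g), 4 per group, fasted overnight. Each animal was given test drug, theophylline or vehicle at 50 mg/kg by mouth in CMC + distilled water, 1 h before challenge. It was then exposed singly in a histamine chamber to 5 ml of 1% histamine aerosolised over 1 min. Onset, jerk duration, severity and death or survival were recorded. Survival is given as % of the group.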

Cavia porcellus [2] = test: Bronchospasmolytic activity in histamine aerosol-induced Dunkin-Hartley guinea pig assessed as severity of bronchospasm at 50 mg/kg, po pretreated for 1 hr followed by histamine aerosol-challenge; format: functional, organism-based; set-up: dose 50 mg/kg
Homo sapiens [3] = organism: Homo sapiens; test: Selectivity ratio of Ki for human recombinant adenosine A3 receptor to Ki for human recombinant adenosine A2A receptor
Homo sapiens [4] = organism: Homo sapiens; test: Selectivity ratio of Ki for human recombinant adenosine A2B receptor to Ki for human recombinant adenosine A2A receptor
Adenosine receptor A3 = molecular target: T1, Adenosine receptor A3 (Homo sapiens, UniProt P0DMS8); test: Displacement of [3H]-HEMADO from human recombinant adenosine A3 receptor expressed in CHO cell membranes after 3 hrs by microbeta counting analysis
T1 sequence (P0DMS8 whole entry): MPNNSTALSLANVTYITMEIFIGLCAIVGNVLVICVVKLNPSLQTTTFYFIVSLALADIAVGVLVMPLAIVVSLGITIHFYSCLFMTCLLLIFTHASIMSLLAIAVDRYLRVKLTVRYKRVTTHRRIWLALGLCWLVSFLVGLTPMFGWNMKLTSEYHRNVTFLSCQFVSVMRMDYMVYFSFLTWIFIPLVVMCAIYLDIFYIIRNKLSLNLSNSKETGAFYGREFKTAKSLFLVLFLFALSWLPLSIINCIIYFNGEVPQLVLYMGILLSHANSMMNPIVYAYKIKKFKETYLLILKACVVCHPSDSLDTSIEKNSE
How it was run: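 Human A3 receptor in stably transfected CHO cell membranes (10-50 µg protein), resuspended in 50 mM Tris/HCl, 10 mM MgCl2, 1 mM EDTA, pH 8.25. Incubated with [3H]HEMADO (1 nM) for 3 h at 25 °C, then filtered, washed and scintillation counted. Nonspecific binding was defined with R-PIA. Ki came from non-linear curve fitting; geometric means of 3–5 experiments.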

Adenosine receptor A2b = molecular target: T2, Adenosine receptor A2b (Homo sapiens, UniProt P29275); test: Binding affinity to human recombinant adenosine A2B receptor expressed in CHO cell membranes assessed as inhibition of NECA-stimulated adenylyl cyclase activity after 20 mins
T2 sequence (P29275 whole entry): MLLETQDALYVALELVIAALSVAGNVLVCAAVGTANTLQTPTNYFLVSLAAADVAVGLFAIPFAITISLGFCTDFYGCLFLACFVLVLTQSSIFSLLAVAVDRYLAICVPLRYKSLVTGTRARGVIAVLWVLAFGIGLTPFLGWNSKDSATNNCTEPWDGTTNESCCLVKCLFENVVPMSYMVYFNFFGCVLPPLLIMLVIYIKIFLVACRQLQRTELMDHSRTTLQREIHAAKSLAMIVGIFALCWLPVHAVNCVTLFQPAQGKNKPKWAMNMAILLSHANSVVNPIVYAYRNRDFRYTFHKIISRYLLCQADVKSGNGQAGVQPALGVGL
How it was run: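 Membranes from CHO cells stably expressing the human A2B receptor, prepared fresh by one 54,000 g spin and used immediately in 50 mM Tris/HCl pH 7.4. Concentration-dependent inhibition of NECA-stimulated adenylyl cyclase was measured with about 150,000 cpm [α-32P]ATP for 20 min. Ki was calculated from IC50 with the Cheng–Prusoff equation. Geometric means of 3–5 experiments.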

Adenosine receptor A1 = molecular target: T3, Adenosine receptor A1 (Homo sapiens, UniProt P30542); test: Displacement of [3H]-CCPA from human recombinant adenosine A1 receptor expressed in CHO cell membranes after 3 hrs by microbeta counting analysis
T3 sequence (P30542 whole entry): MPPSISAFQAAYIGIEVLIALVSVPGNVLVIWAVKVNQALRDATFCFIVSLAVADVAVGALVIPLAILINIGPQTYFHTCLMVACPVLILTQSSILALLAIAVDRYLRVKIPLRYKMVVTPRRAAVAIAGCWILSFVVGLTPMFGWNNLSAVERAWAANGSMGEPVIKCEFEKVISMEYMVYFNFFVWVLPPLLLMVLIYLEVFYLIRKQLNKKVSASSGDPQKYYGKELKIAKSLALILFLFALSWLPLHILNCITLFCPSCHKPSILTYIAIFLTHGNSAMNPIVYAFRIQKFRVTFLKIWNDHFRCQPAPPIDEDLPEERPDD
How it was run: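 Human A1 receptor stably expressed in CHO cells. Crude membranes (10-50 µg protein) in 50 mM Tris/HCl pH 7.4 were incubated with [3H]CCPA (1 nM) for 3 h at 25 °C, then filtered, washed with ice-cold buffer and counted by scintillation. Nonspecific binding was defined with theophylline. Ki came from non-linear curve fitting; geometric means of 3–5 experiments.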

Cavia porcellus [5] = test: Bronchospasmolytic activity in histamine aerosol-induced Dunkin-Hartley guinea pig assessed as time required for onset of bronchospasm at 50 mg/kg, po pretreated for 1 hr followed by histamine aerosol-challenge (reference value: 67 +/- 2 seconds); format: functional
Adenosine receptor A2a = Adenosine receptor A2a (Homo sapiens, UniProt P29274); test: Displacement of [3H]-NECA from human recombinant adenosine A2A receptor expressed in CHO cell membranes after 3 hrs by microbeta counting analysis
Sequence of Adenosine receptor A2a (P29274 whole entry): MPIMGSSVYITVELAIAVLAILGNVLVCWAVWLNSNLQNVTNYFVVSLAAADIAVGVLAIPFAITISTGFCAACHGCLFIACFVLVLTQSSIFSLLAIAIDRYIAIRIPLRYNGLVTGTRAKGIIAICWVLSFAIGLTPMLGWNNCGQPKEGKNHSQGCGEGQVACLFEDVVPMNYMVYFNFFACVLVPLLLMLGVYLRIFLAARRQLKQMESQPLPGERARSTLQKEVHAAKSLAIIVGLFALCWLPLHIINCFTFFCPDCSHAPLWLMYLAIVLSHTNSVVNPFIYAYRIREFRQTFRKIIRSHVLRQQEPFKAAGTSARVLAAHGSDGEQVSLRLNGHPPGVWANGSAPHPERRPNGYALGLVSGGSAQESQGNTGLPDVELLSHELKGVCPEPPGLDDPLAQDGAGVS
How it was run: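 Crude membranes (10-50 µg protein) from CHO cells stably expressing the human A2A receptor, in 50 mM Tris/HCl pH 7.4. Incubated with [3H]NECA (10 nM) for 3 h at 25 °C, then filtered, washed with ice-cold buffer and scintillation counted. Nonspecific binding was defined with R-PIA. Ki came from non-linear curve fitting; geometric means of 3–5 experiments.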

Homo sapiens [6] = organism: Homo sapiens; test: Selectivity ratio of Ki for human recombinant adenosine A1 receptor to Ki for human recombinant adenosine A2A receptor
Cavia porcellus [7] = test: Bronchospasmolytic activity in histamine aerosol-induced Dunkin-Hartley guinea pig assessed as duration of jerks at 50 mg/kg, po pretreated for 1 hr followed by histamine aerosol-challenge (reference value: 172 +/- 4 seconds); format: functional

Compound | survival at 50 mg/kg (Cavia porcellus [1]) [%] | Activity (Cavia porcellus [2]) | Ratio Ki (Homo sapiens [3]) | Ratio Ki (Homo sapiens [4]) | pKi (Adenosine receptor A3) | pKi (Adenosine receptor A2b) | pKi (Adenosine receptor A1) | Time (Cavia porcellus [5]) [s] | pKi (Adenosine receptor A2a) | Ratio Ki (Homo sapiens [6]) | Time (Cavia porcellus [7]) [s]
Cn1c(=O)c2[nH]c(-c3ccc(OCCCN4CCN(Cc5ccccc5Cl)CC4)cc3)nc2n(C)c1=O | 100 | Active | 57 | 1.4 | 5.16 | 6.77 | 5.73 | 109 | 6.92 | 15 | 
Cn1c(=O)c2[nH]c(Cc3ccc(OCCCN4CCOCC4)cc3)nc2n(C)c1=O | 100 |  |  |  | < 4.52 | < 5.00 | < 4.52 | 108 | < 5.00 |  | 
Cn1c(=O)c2[nH]c(-c3ccc(OCCCn4ccnc4)cc3)nc2n(C)c1=O | 75 |  | 54 | 25 | 5.64 | 5.98 | 6.05 | 108 | 7.38 | 21 | 71
Cn1c(=O)c2[nH]c(Cc3ccc(OCCCCl)cc3)nc2n(C)c1=O | 50 |  |  |  | < 4.52 | < 5.00 | < 4.52 | 75 | < 5.00 |  | 44
CCN(CC)CCOc1ccc(-c2nc3c([nH]2)c(=O)n(C)c(=O)n3C)cc1 | 75 |  | 27 | 10 | 5.17 | 5.59 | 5.80 | 115 | 6.60 | 6.4 | 49
Cn1c(=O)c2[nH]c(-c3ccc(OCCC4CCNCC4)cc3)nc2n(C)c1=O | 75 |  | 22 | 10 | 5.19 | 5.54 | 5.88 | 121 | 6.54 | 4.6 | 22
Cn1c(=O)c2nc[nH]c2n(C)c1=O.O [THEOPHYLLINE] | 100 |  |  |  |  |  |  | 92 |  |  | 89
Cn1c(=O)c2[nH]c(-c3ccc(OCCN4CCOCC4)cc3)nc2n(C)c1=O | 100 |  | 8.8 | 4.3 | 5.56 | 5.87 | 5.59 | 104 | 6.51 | 8.3 | 45
CN(C)CCOc1ccc(-c2nc3c([nH]2)c(=O)n(C)c(=O)n3C)cc1 | 100 |  | 24 | 12 | 5.03 | 5.31 | 5.74 | 111 | 6.40 | 4.6 | 39
Cn1c(=O)c2[nH]c(-c3ccc(OCCN4CCCC4)cc3)nc2n(C)c1=O | 100 |  | 23 | 9.9 | 5.34 | 5.71 | 5.92 | 111 | 6.70 | 6 | 32
Cn1c(=O)c2[nH]c(Cc3ccc(OCCCn4ccnc4)cc3)nc2n(C)c1=O | 50 |  | > 9.5 | > 3.2 | < 4.52 | < 5.00 | < 4.52 | 83 | 5.50 | > 9.5 | 
Cn1c(=O)c2[nH]c(-c3ccc(OC4CCCC4)cc3)nc2n(C)c1=O | 50 |  | > 420 | 14 | < 5.00 | 6.00 | < 4.52 | 72 | 7.14 | > 420 | 35
Cn1c(=O)c2[nH]c(-c3ccc(OCCCCl)cc3)nc2n(C)c1=O | 100 |  | > 670 | > 220 | < 4.52 | < 5.00 | < 5.00 | 114 | 7.35 | > 220 | 30
Cn1c(=O)c2[nH]c(Cc3ccc(OCCCN4CCC5(CC4)OCCO5)cc3)nc2n(C)c1=O | 50 |  | > 3.7 | > 1.2 | < 4.52 | < 5.00 | < 4.52 | 73 | 5.09 | > 3.7 | 23
